Source: PubChem
YB-1 expression – YB-1 expression inhibition | AID 434959 | U2OS, qRT-PCR YB-1 vs CDIP delta delta Cp, 16 h; hits give high values; zero = DMSO, each unit about twofold | delta delta Cp (YB-1 minus CDIP) (concentration not given with the values) | 0.37% of 30,000 active;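 active means delta delta Cp rounded down to an integer at or above 3, about 3 SD of DMSO wells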;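 further: higher means less YB-1 transcript or more CDIP transcript relative to DMSO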
INS-1E rescue – INS-1E beta cell protection from cytokine death | INS-1E cytokine-induced death, ATP luminescence, 48 h; normalised: neutral wells 0, positive control 100 | protection from cytokine-induced ATP loss, % at 10 µM | 0.1% of 20,000 active | AID 488910;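 active means mean replicate protection from cytokine-induced ATP loss at least 50% and at least 75% of replicates each reaching 50%; inconclusive means meets only one of the two criteria, mean or replicate share; inactive means fails both the mean and replicate share criteria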
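Assay system: INS-1E rat insulinoma cells. Amount: 8000 cells per well. Medium: phenol-red-free RPMI with 5% fetal bovine serum. Reagent: IL-1β, TNF-α and IFN-γ cytokine mix. Doses: one compound concentration, pin transfer. Schedule: 48 h co-treatment, 10 min post-lysis read. Detection: CellTiter-Glo luminescence measuring cellular ATP.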
T cruzi intra – blocks T. cruzi growth inside host cells; activity score (inhibition), % at 5.01 µM; AID 651903; 4.9% of 22,000 active; intracellular Trypanosoma cruzi in host cells, plate reader; in the data active means activity score above about 55%; inconclusive means no clear call, values can overlap the other calls;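 further: parasites and compound incubated about four days before reading; 0% = median of neutral control wells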
* marks the source's active call; other numbers are inactive results; ? = inconclusive; . = not tested or not shown. The sample as a whole holds a higher share of hits than the screen did.

SMILES	YB-1 expression	INS-1E rescue	T cruzi intra
COCCOC(=O)N1C(=O)[C@@]2(c3ccccc31)[C@H](C(=O)NC[C@H](O)c1ccccc1)[C@H]1C(=O)O[C@H](c3ccccc3)[C@H](c3ccccc3)N1[C@@H]2c1ccc(OCCO)cc1	0.33	.	.
C[C@H](CO)N1C[C@H](C)[C@H](CN(C)Cc2ccc(C(=O)Nc3ccccc3N)cc2)Oc2c(NC(=O)c3ccncc3)cccc2C1=O	-0.47	-4	-27
C[C@H](CO)N1C[C@H](C)[C@H](CN(C)C(=O)Nc2cccc3ccccc23)Oc2ncc(C#Cc3cccc(F)c3)cc2C1=O	-0.059	.	66*
C[C@@H]1CN([C@H](C)CO)C(=O)c2cccc(NC(=O)Nc3ccc4c(c3)OCO4)c2O[C@H]1CN(C)Cc1ccc(Oc2ccccc2)cc1	0.09	-10	31
C[C@@H]1CN([C@H](C)CO)C(=O)c2cccc(NC(=O)Nc3cccc4ccccc34)c2O[C@@H]1CN(C)C(=O)Nc1ccc(C(F)(F)F)cc1	-0.11	-105	65*
C[C@@H]1CCCCO[C@H](CN(C)Cc2ccc(C(=O)O)cc2)[C@@H](C)CN([C@H](C)CO)C(=O)c2cc(NC(=O)Nc3ccc(C(F)(F)F)cc3)ccc2O1	0.052	4	-3
C/C=C1/[C@H](O[C@@H]2O[C@H](CO)[C@@H](O)[C@H](O)[C@H]2O)OC=C(C(=O)OC)[C@H]1CC(=O)OCCc1ccc(O)cc1	-0.22	.	.
COc1cccc(S(=O)(=O)N(C)C[C@@H]2Oc3ncc(C#Cc4ccc(F)cc4)cc3C(=O)N([C@H](C)CO)C[C@@H]2C)c1	-0.0022	.	73*
CCC(C)C(OC1OC(C)C(O)C(O)C1O)C(C)C(=O)C(C)/C=C(\C)CC(C)C(O)C(C)C(=O)O (centres undefined)	0.36	.	.
C[C@H]1CN([C@@H](C)CO)C(=O)c2cccc(NC(=O)c3nc4ccccc4s3)c2O[C@@H]1CN(C)Cc1ccc(Oc2ccccc2)cc1	0.47	-11	54
COC(=O)Nc1ccc(N=Cc2cccs2)cc1	-0.2	.	.
C[C@H]1CN([C@@H](C)CO)C(=O)c2cccc(NC(=O)Nc3ccc4c(c3)OCO4)c2O[C@H]1CN(C)Cc1ccc(C(=O)Nc2ccccc2N)cc1	0.098	-13	66*
O=C(c1ccccc1)c1ccc(-c2ccccc2)cc1	0.17	.	.
C[C@H](CO)N1C[C@H](C)[C@H](CN(C)Cc2ccc(-c3ccccc3)cc2)Oc2c(NC(=O)NC3CCCCC3)cccc2C1=O	0.051	-61	69*
COc1ccc(NC(=O)Nc2ccc3c(c2)C(=O)N([C@H](C)CO)C[C@H](C)[C@H](CN(C)Cc2ccc(Cl)c(Cl)c2)OCCCC[C@@H](C)O3)cc1	0.0047	-28	64*
C[C@@H]1CCCCO[C@@H](CN(C)CC2CC2)[C@@H](C)CN([C@H](C)CO)C(=O)c2cc(NC(=O)Nc3ccc4c(c3)OCO4)ccc2O1	-0.0067	-4	9
C[C@H](CO)N1C[C@H](C)[C@H](CN(C)Cc2ccc(C(F)(F)F)cc2)Oc2ccc(NC(=O)c3ccncc3)cc2CC1=O	0.05	-8	38
C[C@H]1CN([C@@H](C)CO)C(=O)Cc2cc(NC(=O)Nc3ccccc3)ccc2O[C@H]1CN(C)Cc1ccc(C(=O)Nc2ccccc2N)cc1	-0.42	12	69*
C[C@@H]1CN([C@@H](C)CO)C(=O)c2cc(NS(=O)(=O)c3ccc(Cl)cc3)ccc2O[C@@H]1CN(C)Cc1ccc(-c2ccccc2)cc1	0.12	-52	69*
CCOC(=O)/N=C(/c1ccc(Cl)cc1)c1cc2ccccc2cn1	-0.1	.	.
COc1ccc(CN(C)C[C@H]2Oc3ccc(NS(=O)(=O)c4ccc(F)cc4)cc3CC(=O)N([C@H](C)CO)C[C@H]2C)cc1	-0.0022	1	52
C/C(=N\O)C12CC3(C)CC(C)(CC(C)(C3)C1)C2	-0.05	.	.
CCN(CC)c1ccc2cc(C(N)=O)c(=Nc3ccc(F)cc3)oc2c1	0.19	.	.
C=C(C(=O)O)[C@@H]1CC[C@@]2(C)CC[C@@H](O)C(=C)C2C1 (some centres undefined)	3.6*	.	.
C[C@@H]1CN([C@H](C)CO)C(=O)Cc2cc(NS(=O)(=O)c3ccccc3)ccc2O[C@H]1CN(C)Cc1ccc(C(F)(F)F)cc1	-0.13	-6	11
SMILES	YB-1 expression	INS-1E rescue	T cruzi intra
C[C@@H]1CN([C@H](C)CO)C(=O)c2cccc(NC(=O)c3nc4ccccc4s3)c2O[C@@H]1CN(C)Cc1ccc2c(c1)OCO2	-0.4	-20	-15
C=C(CCCCCCCC(=O)O)C(=O)O	-0.31	.	.
O=C(Cc1ccccc1)Nc1cccc(S(=O)(=O)c2cccc(NC(=O)Cc3ccccc3)c2)c1	-0.042	.	.
O=C(CC(Sc1ccccc1C(=O)O)c1ccc(F)cc1)c1ccc(F)cc1 (centres undefined)	0.14	.	.
C[C@H](CO)N1C[C@H](C)[C@H](CN(C)C(=O)Nc2cccc3ccccc23)Oc2c(NC(=O)c3ccncc3)cccc2C1=O	0.6	1	70*
COc1ccc2c(c1)c(C(=O)O)c(C)n2CCc1ccc(OC)c(OC)c1	-0.32	.	.
C[C@H]1CN([C@@H](C)CO)C(=O)Cc2cc(NC(=O)Cc3cn(C)c4ccccc34)ccc2O[C@H]1CN(C)Cc1ccc(Cl)c(Cl)c1	-0.21	-1	60*
C[C@H]1CN([C@@H](C)CO)C(=O)c2cccc(NC(=O)c3ccncc3)c2O[C@H]1CN(C)Cc1ccc(C(=O)O)cc1	0.16	13	-30
Cc1ccc(/C(C#N)=C/c2ccc(N(C)C)cc2)cc1	-0.39	.	.
O=c1cc(CSc2n[nH]c(-c3cccs3)n2)c2ccc(O)cc2o1	0.2	.	.
COC(=O)CCCCCCC(=O)N/N=C/c1cc(Cl)cc(Cl)c1O	0.17	17	20
CN1CCC2(CC1)C(C#N)=C(N)Oc1n[nH]c(C(=O)OC(C)(C)C)c12	-0.31	.	.
C[C@H]1CN([C@@H](C)CO)C(=O)c2cc(NC(=O)Nc3ccc(C(F)(F)F)cc3)ccc2O[C@H]1CN(C)Cc1ccc2c(c1)OCO2	0.45	.	34*
O=C(Cc1ccccc1)NC1CCN(C(=O)c2cccs2)CC1	-0.055	.	.
C[C@H](CO)N1C[C@H](C)[C@H](CN(C)Cc2ccc(Cl)c(Cl)c2)Oc2ccc(NS(=O)(=O)c3ccc(F)cc3)cc2CC1=O	0.047	0	57*
CCOC(=O)c1c(CN2CCCCC2)n(-c2ccccc2)c2ccc(OC(C)=O)cc12	-0.22	.	.
O=C1CSC(c2ccccc2)N1C1CCCCC1 (centres undefined)	-0.23	.	.
C[C@@H]1CCCCO[C@H](CN(C)C(=O)Nc2ccc(C(F)(F)F)cc2)[C@@H](C)CN([C@H](C)CO)C(=O)c2cc(NC(=O)C3CCCCC3)ccc2O1	-0.18	-28	72*
CCN(CC)C(=O)c1c(NC(=O)c2cccs2)sc2c1CCCC2	-0.029	.	.
O=C(N/N=C/c1cc(I)cc(I)c1O)c1ccccn1	-0.4	-107	91*
C[C@@H]1CN([C@@H](C)CO)C(=O)c2cc(NC(=O)CCCCCC(=O)Nc3ccccc3N)ccc2O[C@@H]1CN(C)Cc1ccc2c(c1)OCO2	-0.087	-1	-7
